In brackets after ≈: the same amount, converted by molar mass.
Assays:
DU-145 = assay: Growth inhibition of human DU145 cells after 48 hrs by sulforhodamine B assay; assay type: functional; conditions: DU-145, 48 h
In short: (§1)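 NCI sulforhodamine B assay. Cells were seeded in 5% FBS/RPMI-1640 and incubated 24 h. Serial compound dilutions were then added for 48 h. Cells were fixed with trichloroacetic acid, stained with SRB and read by microplate reader. GI50 is the concentration giving 50% reduction in net protein increase, calculated from optical density data.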

[1] = Solubility of the compound in water; assay type: physicochemical; conditions: buffer
In short: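 Solubility expressed as amount dissolving in 1 mL H₂O at 25 °C.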

P388 = assay: Growth inhibition of mouse P388 cells after 48 hrs by Z1 Beckman/Coulter particle counter analysis; assay type: functional; conditions: P388, 48 h, read-out: ED50 (the source's name)
In short: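 Mouse P388 leukemia cells were incubated 24 h in 10% horse serum/Fisher medium, then exposed 48 h to serial compound dilutions. ED50 was calculated from cell counts on a Coulter Z1 particle counter.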

NCI-H460 = assay: Growth inhibition of human NCI-H460 cells after 48 hrs by sulforhodamine B assay; assay type: functional; conditions: NCI-H460, 48 h; in short: as §1
BXPC-3 = assay: Growth inhibition of human BxPC3 cells after 48 hrs by sulforhodamine B assay; assay type: functional; conditions: BXPC-3, 48 h; in short: as §1
SF-268 = assay: Growth inhibition of human SF268 cells after 48 hrs by sulforhodamine B assay; assay type: functional; conditions: SF-268, 48 h; in short: as §1
MCF7 = assay: Growth inhibition of human MCF7 cells after 48 hrs by sulforhodamine B assay; assay type: functional; conditions: MCF7, 48 h; in short: as §1
Neisseria gonorrhoeae = assay: Antibacterial activity against Neisseria gonorrhoeae ATCC 49226 by broth microdilution method; assay type: functional
In short: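 Broth microdilution followed NCCLS standard methods. Compounds were reconstituted in sterile DMSO and diluted in the appropriate medium immediately before testing. MIC was taken as the lowest concentration giving no visible growth (optically clear). Assays were repeated on separate days.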

KM-20L2 = assay: Growth inhibition of human KM20L2 cells after 48 hrs by sulforhodamine B assay; assay type: functional; conditions: KM-20L2, 48 h; in short: as §1
[2] = Inhibition of purified tubulin assembly after 20 mins
In short: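 Purified tubulin at 10 μM in 0.8 M monosodium glutamate (pH 6.6), 0.4 mM GTP and 4% (v/v) DMSO, with varying compound concentrations. Extent of assembly was measured after 20 min at 30 °C.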

Row | SMILES | GI50 (DU-145) | solubility [1] | EC50 (P388) | GI50 (NCI-H460) | GI50 (BXPC-3) | GI50 (SF-268) | GI50 (MCF7) | MIC (Neisseria gonorrhoeae) | GI50 (KM-20L2) | IC50 [2]
1 | COc1ccc(/C=C\c2cc(I)c(OC)c(OC)c2)cc1OP(=O)([O-])[O-].[Li+].[Li+] | 0.0043 µg/mL | >= 2.4 mg/ml | 0.017 µg/mL | 0.0039 µg/mL | 0.49 µg/mL | 0.004 µg/mL | 0.0038 µg/mL | – | – | –
2 | C1CCNCC1.C1CCNCC1.COc1ccc(/C=C\c2cc(I)c(OC)c(I)c2)cc1OP(=O)(O)O | 0.025 µg/mL | – | 0.011 µg/mL | 0.025 µg/mL | 0.33 µg/mL | 0.041 µg/mL | 0.07 µg/mL | < 0.5 µg/mL | > 1 µg/mL | –
3 | COc1ccc(/C=C/c2cc(I)c(OC)c(I)c2)cc1O | 5.8 µg/mL (≈ 11.4 µM) | – | > 10 µg/mL | 3.4 µg/mL (≈ 6.69 µM) | 3 µg/mL (≈ 5.9 µM) | 3.3 µg/mL (≈ 6.49 µM) | 0.94 µg/mL (≈ 1.85 µM) | – | > 10 µg/mL | –
4 | COc1ccc(/C=C\c2cc(I)c(OC)c(OC)c2)cc1OP(=O)(O)O.OCN(CO)CO.OCN(CO)CO | 0.0047 µg/mL | – | 0.0029 µg/mL | 0.004 µg/mL | 0.37 µg/mL | 0.0043 µg/mL | 0.0048 µg/mL | 32 µg/mL | 0.4 µg/mL | –
5 | COC(=O)CN.COC(=O)CN.COc1ccc(/C=C\c2cc(I)c(OC)c(I)c2)cc1OP(=O)(O)O | 0.023 µg/mL | – | 0.011 µg/mL | 0.03 µg/mL | 0.36 µg/mL | 0.054 µg/mL | 0.1 µg/mL | < 0.5 µg/mL | > 1 µg/mL | –
6 | C1COCCN1.C1COCCN1.COc1ccc(/C=C\c2cc(I)c(OC)c(OC)c2)cc1OP(=O)(O)O | 0.0026 µg/mL | – | 0.0032 µg/mL | 0.0036 µg/mL | 0.21 µg/mL | 0.0037 µg/mL | 0.0047 µg/mL | 16 µg/mL | 0.24 µg/mL | –
7 | COc1ccc(/C=C\c2cc(F)c(OC)c(OC)c2)cc1O [FLUORCOMBSTATIN] | 0.0019 µg/mL (≈ 0.00624 µM) | – | 0.002 µg/mL (≈ 0.00657 µM) | 0.0032 µg/mL (≈ 0.0105 µM) | – | 0.0016 µg/mL (≈ 0.00526 µM) | 0.0027 µg/mL (≈ 0.00887 µM) | – | > 1 µg/mL | –
8 | COc1ccc(/C=C\c2cc(OC)c(OC)c(OC)c2)cc1OP(=O)([O-])[O-].[Na+].[Na+] [FOSBRETABULIN DISODIUM] | 0.0072 µg/mL | – | 0.0004 µg/mL | 0.029 µg/mL | 0.23 µg/mL | 0.036 µg/mL | – | – | 0.034 µg/mL | > 40 µM
9 | C1COCCN1.C1COCCN1.COc1ccc(/C=C\c2cc(I)c(OC)c(I)c2)cc1OP(=O)(O)O | 0.028 µg/mL | – | 0.014 µg/mL | 0.033 µg/mL | 0.35 µg/mL | 0.054 µg/mL | 0.066 µg/mL | < 0.5 µg/mL | > 1 µg/mL | –
